Test results published in ChEMBL document CHEMBL1124692, “Synthesis of a tritium-labeled indolidan analogue and its use as a radioligand for phosphodiesterase-inhibitor cardiotonic binding sites” (J Med Chem, 1989).

Tests used:
Phosphodiesterase 4 [1] = target: T1, Phosphodiesterase 4 (Homo sapiens, UniProt P27815+Q08499+Q07343+Q08493); assay: (§1) Displacement [3H]LY-186,126 from phosphodiesterase 4 of myocardial vesicles; assay type: tissue-based, Canis lupus familiaris, Myocardium
How it was run: (§2)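 Canine ventricular myocardial vesicles (mixed sarcolemmal and SR; stored at –80 °C), about 100 μg protein, incubated 60 min at 25 °C in 50 mM Tris-Cl pH 7.4, 5 mM MgCl2, 0.01% BSA with 10 nM [3H]-LY186126 (79.2 Ci/mmol). Competitors in DMSO were tested at 0.003–100 μM in half-log steps. Samples were filtered on GF/C and washed with cold phosphate. Specific binding is the part displaced by 100 μM indolidan. Run in triplicate; Ki from nonlinear least-squares fits.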

[2] = as §1; assay type: tissue-based, Canis lupus familiaris, Myocardium; how it was run: as §2
Phosphodiesterase 4 [3] = target: T1, Phosphodiesterase 4; assay: Inhibition of sarcoplasmic reticulum Phosphodiesterase 4; assay type: protein assay, Canis lupus familiaris
Phosphodiesterase 4 [4] = target: T1, Phosphodiesterase 4; assay: Binding affinity for sarcoplasmic reticulum phosphodiesterase 4 of canine ventricle; assay type: protein assay, Canis lupus familiaris; details: target entry is the homologue from another species
Phosphodiesterase 4 [5] = target: T1, Phosphodiesterase 4; assay: Binding affinity for Phosphodiesterase 4 of canine myocardial vesicles; assay type: protein assay, Canis lupus familiaris; details: target entry is the homologue from another species; how it was run: as §2

Ki (Phosphodiesterase 4 [1]) | IC50 (Phosphodiesterase 4 [3]) | SMILES | other results
0.54 nM |  | CC1CC(=O)NN=C1c1ccc2c(c1)C(C)(C)C(=O)N2 (centres undefined) | 
 |  | O=C1CCC(c2ccc3c(c2)CCC(=O)N3)=NN1 | Ki [2]: 2.5 nM
61400 nM |  | CN1N=C(c2ccc3c(c2)CC(=O)N3)CCC1=O | 
 | 120 nM | CC1CC(=O)NN=C1c1ccc2c(c1)C(C)(C)C(=O)N2C (centres undefined) | Kd (Phosphodiesterase 4 [4]): 3.9 nM; Kd (Phosphodiesterase 4 [5]): 4.1 nM
5.4 nM | 150 nM | CC1(C)C(=O)Nc2ccc(C3=NNC(=O)CC3)cc21 [INDOLIDAN] | 
 | 760 nM | CN1C(=O)C(C)(C)c2cc(C3=NNC(=O)CC3)ccc21 | 
